This is an account of results in ChEMBL document CHEMBL2169797, “Rediocide A, an Insecticide, induces G-protein-coupled receptor desensitization via activation of conventional protein kinase C” (J Nat Prod, 2012).

The target of assay [1] is T1, Glucagon receptor (Homo sapiens, UniProt P47871). The assay is described as follows: Activation of pDsRed-tagged GCGR expressed in HEK293 cells assessed as receptor internalization at 100 nM incubated after 30 mins by Hoechst staining-based fluorescence microscopy. Format: cell-based. The essentials:
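HEK293 cells transfected with pDsRed-GCGR were seeded on coverslips, cultured overnight, then stimulated at 37 °C for 30 min, with 1% DMSO as the negative control. Cells were fixed in 4% formaldehyde in PBS and nuclei were stained with Hoechst 33342 for 10 min at room temperature. Receptor surface versus internalized location was judged by fluorescence microscopy.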

The target in assay [2] is T1, Glucagon receptor. Kind of assay: Agonist activity at GCGR expressed in HEK293 cells assessed as calcium influx at 100 nM by Fluor-4-AM based fluorimetry. It is filed as functional, cell-based. The essentials: (§1)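 HEK293 cells stably co-expressing GCGR and Gα16 (G418/blasticidin selected) were seeded at 3 × 10^4 cells/well and cultured overnight. They were loaded with 2 μM Fluo-4 AM in HBSS (pH 7.4, 250 μM sulfinpyrazone) at 37 °C for 45 min, held 10 min at room temperature, then given agonist. Calcium was read at ex 485/em 525 nm. IC50 came from nonlinear regression, means ± SEM, n = 3.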

The target of assay [3] is T1, Glucagon receptor. The assay is described as follows: Agonist activity at GCGR expressed in HEK293 cells assessed as calcium influx at 100 nM by Fluor-4-AM based fluorimetry in presence of GF109203X. Format: functional, cell-based. The essentials:
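Fluo-4 AM-loaded GCGR stable HEK293 cells were preincubated with 10 μM GF109203X for 15 min, then stimulated with 100 nM glucagon, test agent or 1% DMSO. After 30 min they were washed and restimulated with 100 nM glucagon, with calcium read fluorimetrically. There were three independent experiments, each in triplicate.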

The target of assay [4] is T1, Glucagon receptor. Kind of assay: Induction of GCGR desensitization expressed in HEK293 cells assessed as reduction in calcium influx at 100 nM incubated for 30 mins prior to second-induction by Fluo-4-AM based fluorimetry. Format: functional, cell-based. The essentials: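 GCGR/Gα16 stable HEK293 cells were loaded with Fluo-4 AM and given a first stimulation (100 nM glucagon or test agent; 1% DMSO as the negative control). After a 30 min incubation, cells were washed and restimulated with 100 nM glucagon, and intracellular calcium was recorded at ex 485/em 525 nm. There were three independent experiments, each in triplicate.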

The target in assay [5] is T1, Glucagon receptor. Kind of assay: Induction of GCGR desensitization expressed in HEK293 cells assessed as reduction in glucagon-induced calcium influx at 1 uM incubated for 30 mins prior to glucagon-induction by Fluo-4-AM based fluorimetry in presence of GF109203X. It is filed as functional, cell-based. The essentials: (§2)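 Setup as for the GCGR calcium assay (stable GCGR/Gα16 HEK293, 2 μM Fluo-4 AM, HBSS pH 7.4). Cells preincubated 15 min with 10 μM GF109203X. Then first stimulation with compound, 100 nM glucagon or 1% DMSO. After 30 min cells washed, restimulated with 100 nM glucagon, calcium read at ex 485/em 525 nm. Three independent experiments in triplicate.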

Assay [6] has as its target T2, Protein kinase C (PKC) (Homo sapiens) (UniProt O94806+P41743+P17252+P05129+Q05655+P05771+Q05513+Q02156+P24723+Q15139+Q04759). The assay is described as follows: Induction of PKC phosphorylation in HEK293 cells at 1 uM by Western blot analysis in presence of GF109203 X. Format: cell-based. The essentials: (§3)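 Serum-starved (4 h) HEK293 cells. Phospho-PKC induced by compound (1 μM) or TPA (100 nM), each in the presence of GF109203 X (1 μM) or rottlerin (10 μM). Read by Western blot with phospho-PKC antibody, normalized to GAPDH. Mean ± SEM, n = 3; two-tailed t test.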
On the technique in general: Immunoblotting shows a protein as a band on a membrane.

Assay [7] deals with T1, Glucagon receptor. The assay is described as follows: Induction of GCGR desensitization expressed in HEK293 cells assessed as reduction in glucagon-induced calcium influx at 1 uM incubated for 30 mins prior to glucagon-induction by Fluo-4-AM based fluorimetry. Format: functional, cell-based. The essentials:
(§4)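 HEK293 cells stably co-expressing GCGR and Gα16, selected with G418/blasticidin, seeded 3 × 10^4/well overnight. Loaded with 2 μM Fluo-4 AM in HBSS with sulfinpyrazone, pH 7.4, 45 min at 37 °C. First stimulation with compound, 100 nM glucagon or 1% DMSO. After 30 min cells washed and restimulated with 100 nM glucagon. Calcium read at ex 485/em 525 nm. Three independent experiments, each in triplicate.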

Assay [8] concerns the target T3, C-C chemokine receptor type 6 (Homo sapiens, UniProt P51684).
T3 sequence (P51684 whole entry): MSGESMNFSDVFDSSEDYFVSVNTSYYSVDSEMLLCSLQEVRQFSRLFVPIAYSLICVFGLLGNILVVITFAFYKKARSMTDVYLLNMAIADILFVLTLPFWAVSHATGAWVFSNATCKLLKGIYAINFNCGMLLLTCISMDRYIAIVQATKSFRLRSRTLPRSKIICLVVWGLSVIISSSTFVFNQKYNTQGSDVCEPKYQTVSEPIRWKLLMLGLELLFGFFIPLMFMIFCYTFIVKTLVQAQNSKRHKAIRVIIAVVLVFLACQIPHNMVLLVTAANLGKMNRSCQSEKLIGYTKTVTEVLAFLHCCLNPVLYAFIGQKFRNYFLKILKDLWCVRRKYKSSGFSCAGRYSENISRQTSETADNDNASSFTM
Kind of assay: Inhibition of CCR6 expressed in HEK293 cells assessed as inhibition of calcium influx after 10 mins by Fluo-4-AM based fluorimetry. It is filed as functional, cell-based. The essentials:
(§5)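 HEK293 cells stably co-expressing the receptor and Gα16, seeded 3 × 10^4/well overnight. Loaded with 2 μM Fluo-4 AM in HBSS (pH 7.4, 250 μM sulfinpyrazone) 45 min at 37 °C, then pretreated with compound. Receptor-specific agonist added (SunA1-30 for Mth-B). Calcium recorded at ex 485/em 525 nm. IC50 from nonlinear regression; mean ± SEM, n = 3.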

For assay [9], the target named is T1, Glucagon receptor. The assay is described as follows: Agonist activity at GCGR expressed in HEK293 cells assessed as calcium influx at 1 uM by Fluor-4-AM based fluorimetry in presence of GF109203X. Format: functional, cell-based. The essentials: as §2
Assay [10] deals with T2, Protein kinase C (PKC) (Homo sapiens). The assay is described as follows: Induction of PKC phosphorylation in HEK293 cells at 1 uM by Western blot analysis in presence of rotterin. Format: cell-based. The essentials:
as §3

The target in assay [11] is T1, Glucagon receptor. Kind of assay: Agonist activity at GCGR expressed in HEK293 cells assessed as calcium influx at 1 uM by Fluor-4-AM based fluorimetry. It is filed as functional, cell-based. The essentials: as §4
Assay [12] deals with T1, Glucagon receptor. The assay is described as follows: Inhibition of GCGR expressed in HEK293 cells assessed as inhibition of calcium influx after 10 mins by Fluo-4-AM based fluorimetry. It is filed as functional, cell-based. The essentials:
as §1

For assay [13], the target named is T2, Protein kinase C (PKC) (Homo sapiens). The assay is described as follows: Induction of PKC phosphorylation in HEK293 cells at 1 uM by Western blot analysis. It is filed as cell-based. The note with it: TDE = time-dependent effect. The essentials:
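HEK293 cells serum-starved 4 h, then treated for various durations at 37 °C, with 100 nM TPA as reference. Lysates run on 10% SDS-PAGE and immunoblotted with an antibody detecting phosphorylated conventional and novel PKC isoforms (1:1000). Signal normalized to GAPDH, detected by ECL. Mean ± SEM, n = 3; two-tailed t test.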

Another assay relates to HEK293. The assay is described as follows: (§6) Inhibition of Drosophila MthB expressed in HEK293 cells assessed as inhibition of SunA1-30-induced calcium influx incubated for 10 mins prior to SunA1-30 addition by Fluo-4-AM based fluorimetry. Format: cell-based. The essentials:
as §5

A short description of assay [14]: as §6. Format: cell-based. The essentials:
as §5

Assay [15] deals with T1, Glucagon receptor. Kind of assay: Activation of pDsRed-tagged GCGR expressed in HEK293 cells assessed as receptor internalization at 1 uM incubated after 30 mins by Hoechst staining-based fluorescence microscopy. It is filed as cell-based. The essentials: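 HEK293 cells transfected with pDsRed-GCGR, grown overnight on coverslips. Stimulated 30 min at 37 °C, with 1% DMSO as negative control. Fixed in 4% formaldehyde/PBS, nuclei stained with Hoechst 33342. Surface versus internalized receptor scored by fluorescence microscopy.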

The target in assay [16] is T4, Alpha-1A adrenergic receptor (Homo sapiens, UniProt P35348).
T4 sequence (P35348 whole entry): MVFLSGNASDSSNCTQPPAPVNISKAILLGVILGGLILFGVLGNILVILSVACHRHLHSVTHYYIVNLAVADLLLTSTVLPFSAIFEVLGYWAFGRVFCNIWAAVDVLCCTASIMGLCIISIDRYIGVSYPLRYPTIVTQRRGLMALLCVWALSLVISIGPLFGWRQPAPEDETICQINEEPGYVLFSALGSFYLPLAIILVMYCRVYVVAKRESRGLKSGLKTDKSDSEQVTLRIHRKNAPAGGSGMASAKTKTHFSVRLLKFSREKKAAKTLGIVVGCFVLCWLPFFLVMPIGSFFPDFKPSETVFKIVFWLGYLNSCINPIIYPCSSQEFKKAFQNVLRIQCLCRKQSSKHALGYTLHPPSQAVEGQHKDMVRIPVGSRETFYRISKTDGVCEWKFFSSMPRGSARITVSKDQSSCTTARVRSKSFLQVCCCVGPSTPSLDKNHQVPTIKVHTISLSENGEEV
The assay is described as follows: Inhibition of adrenergic receptor 1a expressed in HEK293 cells assessed as inhibition of calcium influx after 10 mins by Fluo-4-AM based fluorimetry. Format: functional, cell-based. The essentials: as §5

For assay [17], the target named is Protein kinase C alpha type (Homo sapiens) (UniProt P17252). The assay is described as follows: Activation of human GFP-tagged PKCalpha expressed in HEK293 cells assessed as translocation from cytoplasm to membrane at 1 uM after 30 mins by Hoechst staining-based fluorescence microscopy. Format: cell-based. The essentials:
(§7)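 HEK293 cells transfected with pCR259hPKCα-GFP, grown overnight on coverslips. Pretreated 15 min at 37 °C with GF109203 X or vehicle, then stimulated 30 min. Fixed in 4% formaldehyde/PBS, nuclei stained with Hoechst 33342 10 min at room temperature. GFP-PKCα membrane translocation imaged by inverted fluorescence microscopy.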

Assay [18] has the same target. Kind of assay: Activation of human GFP-tagged PKCalpha expressed in HEK293 cells assessed as translocation from cytoplasm to membrane at 1 uM after 30 mins by Hoechst staining-based fluorescence microscopy in presence of GF109203X. Format: cell-based. The essentials: as §7
The target in assay [19] is T5, Alpha-1B adrenergic receptor (Homo sapiens, UniProt P35368).
T5 sequence (P35368 whole entry): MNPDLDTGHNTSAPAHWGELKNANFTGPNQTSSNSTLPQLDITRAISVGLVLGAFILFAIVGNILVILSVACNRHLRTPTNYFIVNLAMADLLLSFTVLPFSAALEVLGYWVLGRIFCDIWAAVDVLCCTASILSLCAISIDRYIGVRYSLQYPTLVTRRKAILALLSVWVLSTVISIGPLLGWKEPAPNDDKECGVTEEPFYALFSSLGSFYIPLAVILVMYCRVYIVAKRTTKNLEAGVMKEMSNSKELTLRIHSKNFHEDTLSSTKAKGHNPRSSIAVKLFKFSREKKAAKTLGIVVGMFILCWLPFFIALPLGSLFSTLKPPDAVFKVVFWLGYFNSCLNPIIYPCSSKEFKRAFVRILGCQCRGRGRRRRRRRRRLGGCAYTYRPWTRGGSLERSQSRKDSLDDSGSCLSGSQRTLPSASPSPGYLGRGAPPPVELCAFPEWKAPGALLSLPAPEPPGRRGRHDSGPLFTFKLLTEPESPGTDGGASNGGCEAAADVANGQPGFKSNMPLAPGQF
The assay is described as follows: Inhibition of adrenergic receptor 1b receptor expressed in HEK293 cells assessed as inhibition of calcium influx after 10 mins by Fluo-4-AM based fluorimetry. It is filed as functional, cell-based. The essentials: as §5

For assay [20], the target named is T1, Glucagon receptor. Kind of assay: Induction of GCGR desensitization expressed in HEK293 cells assessed as reduction in glucagon-induced calcium influx at 1 uM incubated for 30 mins prior to glucagon-induction by Fluo-4-AM based fluorimetry in presence of rottlerin. It is filed as functional, cell-based. The essentials: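 Stable GCGR/Gα16 HEK293 cells loaded with 2 μM Fluo-4 AM, then preincubated 15 min with 10 μM rottlerin. First stimulation with compound, 100 nM glucagon or DMSO. After 30 min cells washed and restimulated with 100 nM glucagon. Intracellular calcium recorded at ex 485/em 525 nm. Three independent experiments in triplicate.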

Activity calls are given as the source filed them. The calls are words filed in the database; no cut-off is given here.

T1 sequence (P47871 whole entry): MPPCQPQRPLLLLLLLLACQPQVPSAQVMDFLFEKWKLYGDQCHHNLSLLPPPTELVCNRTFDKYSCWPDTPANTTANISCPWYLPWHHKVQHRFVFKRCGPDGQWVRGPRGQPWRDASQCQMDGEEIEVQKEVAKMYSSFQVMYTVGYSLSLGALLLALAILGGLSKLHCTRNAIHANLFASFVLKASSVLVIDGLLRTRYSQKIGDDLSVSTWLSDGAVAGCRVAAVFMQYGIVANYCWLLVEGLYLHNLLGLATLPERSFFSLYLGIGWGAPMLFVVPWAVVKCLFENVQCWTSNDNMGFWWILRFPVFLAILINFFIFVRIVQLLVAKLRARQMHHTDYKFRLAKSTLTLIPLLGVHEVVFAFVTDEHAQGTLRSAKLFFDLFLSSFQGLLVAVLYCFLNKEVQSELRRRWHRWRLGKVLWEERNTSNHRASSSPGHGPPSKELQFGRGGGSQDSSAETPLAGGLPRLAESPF

For GLUCAGON, the result on Glucagon receptor [1], at Glucagon receptor [2], on Glucagon receptor [3] and at Glucagon receptor [4] was Active.
`CC(C)CC(=O)O[C@H]1/C=C/C=C/C(=O)O[C@H]2[C@@H](C)C[C@@H]3[C@]2(O)[C@H](O)[C@@]2(CO)O[C@H]2[C@H]2[C@H]4OC5(c6ccccc6)O[C@@H]([C@@H](C)[C@@]23O5)[C@@]4(O)[C@](C)(O)C[C@H]2CC[C@H]1[C@H]2C` [REDIOCIDE A]: the result (at Glucagon receptor [5]; in assay [6]; at Glucagon receptor [9]; at Glucagon receptor [11]; in assay [18]) was inactive. In addition, the result (at Glucagon receptor [7]; in [10]; at Glucagon receptor [15]; in assay [17]; at Glucagon receptor [20]) was Active. Further, the IC50 is 261 nM in assay [8]; 4 nM at Glucagon receptor [12]; 88 nM in [14]; 13 nM in [16]; 215 nM in assay [19]. Besides, the Activity result in assay [13] is “tde”. Also, the inhibition entry with HEK293 is “Dose-dependent effect”.

What is called IC50 is the concentration needed to halve the response being measured.
